Experimental data taken from ChEMBL document CHEMBL4270594, “Design, synthesis and pharmacological evaluation of new 3-(1H-benzimidazol-2-yl)quinolin-2(1H)-one derivatives as potential antitumor agents” (Eur J Med Chem, 2018).
Calls of active or inactive are those of the source. No cut-off for these calls is given here.

Tests used:
HepG2 [1] = test: Cell cycle arrest in human HepG2 cells assessed as accumulation at G1-phase at 8 uM after 48 hrs by propidium iodide staining based flow cytometry (reference value: 50.47%); type: functional
HepG2 [2] = test: Cell cycle arrest in human HepG2 cells assessed as accumulation at G2-phase at 8 uM after 48 hrs by propidium iodide staining based flow cytometry (reference value: 19.04%); type: functional
HepG2 [3] = test: Cell cycle arrest in human HepG2 cells assessed as accumulation at S-phase at 8 uM after 48 hrs by propidium iodide staining based flow cytometry (reference value: 30.49%); type: functional
HepG2 [4] = test: Cell cycle arrest in human HepG2 cells assessed as accumulation at S-phase at 10 uM after 48 hrs by propidium iodide staining based flow cytometry (reference value: 30.49%); type: functional
HepG2 [5] = test: Downregulation of Cyclin-B1 protein expression in human HepG2 cells at 6 to 10 uM after 12 hrs by Western blot analysis; type: functional, cell-based
HepG2 [6] = test: Upregulation of p27 protein expression in human HepG2 cells at 6 to 10 uM after 12 hrs by Western blot analysis; type: functional, cell-based
Procedure, shortened: (§1)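 HepG2 cell lysates after compound treatment analyzed by western blot for the target protein, compared with untreated negative control.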

Mus musculus [7] = test: Upregulation of p53 protein expression in tumor tissues of Balb/c nude mouse xenografted with human NCI-H460 cells at 25 to 50 mg/kg, ip bid for 13 days measured on day 14 by Western blot analysis; type: functional, organism-based
Procedure, shortened: (§2)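 Tumors from NCI-H460 xenografted BALB/c nude mice (25 or 50 mg/kg, vehicle 5% DMSO in saline) collected at day 14; protein levels in tumor tissue determined by western blot versus vehicle control.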

HepG2 [8] = test: Induction of apoptosis in human HepG2 cells assessed as morphological changes at 6 to 10 uM after 12 hrs by […] staining based fluorescence microscopic method; type: functional, cell-based
Procedure, shortened: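 HepG2 cells treated for 12 h, stained with Hoechst 33258 and viewed by fluorescence microscopy for nuclear blue fluorescence and apoptotic morphology, compared with untreated cells.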

HepG2 [9] = test: Induction of apoptosis in human HepG2 cells assessed as membrane blebbing at 6 to 10 uM after 12 hrs by acridine orange/ethidium bromide staining based fluorescence microscopic method; type: functional, cell-based
Procedure, shortened: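 HepG2 cells stained with acridine orange/ethidium bromide and examined by fluorescence microscopy; nuclei scored as yellow/green or orange, with pycnosis, membrane blebbing and cell budding taken as apoptotic morphology.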

HepG2 [10] = test: Induction of apoptosis in human HepG2 cells assessed as cell budding at 6 to 10 uM after 12 hrs by acridine orange/ethidium bromide staining based fluorescence microscopic method; type: functional
HepG2 [11] = test: Induction of apoptosis in human HepG2 cells assessed as live cells at 6 uM after 24 hrs by Annexin V-FITC/ propidium iodide staining based flow cytometry (reference value: 91.31%); type: functional
HepG2 [12] = test: Induction of apoptosis in human HepG2 cells assessed as necrotic cells at 6 uM after 24 hrs by Annexin V-FITC/ propidium iodide staining based flow cytometry (reference value: 0.28%); type: functional
HepG2 [13] = test: Induction of apoptosis in human HepG2 cells assessed as live cells at 8 uM after 24 hrs by Annexin V-FITC/ propidium iodide staining based flow cytometry (reference value: 91.31%); type: functional
HepG2 [14] = test: Induction of apoptosis in human HepG2 cells assessed as early apoptotic cells at 8 uM after 24 hrs by Annexin V-FITC/ propidium iodide staining based flow cytometry (reference value: 6.5%); type: functional
HepG2 [15] = test: Induction of apoptosis in human HepG2 cells assessed as late apoptotic cells at 8 uM after 24 hrs by Annexin V-FITC/ propidium iodide staining based flow cytometry (reference value: 1.91%); type: functional
HepG2 [16] = test: Induction of apoptosis in human HepG2 cells assessed as live cells at 10 uM after 24 hrs by Annexin V-FITC/ propidium iodide staining based flow cytometry (reference value: 91.31%); type: functional
HepG2 [17] = test: Induction of apoptosis in human HepG2 cells assessed as necrotic cells at 10 uM after 24 hrs by Annexin V-FITC/ propidium iodide staining based flow cytometry (reference value: 0.28%); type: functional
HepG2 [18] = test: Induction of apoptosis in human HepG2 cells after 24 hrs by Annexin V-FITC/ propidium iodide staining based flow cytometry; type: functional, cell-based
HepG2 [19] = test: Upregulation of Bax protein expression in human HepG2 cells at 6 to 10 uM after 12 hrs by Western blot analysis; type: functional, cell-based; procedure, shortened: as §1
HepG2 [20] = test: Induction of mitochondrial cytochrome-c release in to cytotol in human HepG2 cells at 6 to 10 uM after 12 hrs by Western blot analysis; type: functional, cell-based
HepG2 [21] = test: Upregulation of caspase-3 protein expression in human HepG2 cells at 6 to 10 uM after 12 hrs by Western blot analysis; type: functional, cell-based; procedure, shortened: as §1
HepG2 [22] = test: Upregulation of caspase-9 protein expression in human HepG2 cells at 6 to 10 uM after 12 hrs by Western blot analysis; type: functional, cell-based; procedure, shortened: as §1
HepG2 [23] = test: Upregulation of PARP protein expression in human HepG2 cells at 6 to 10 uM after 12 hrs by Western blot analysis; type: functional, cell-based; procedure, shortened: as §1
Mus musculus [24] = test: Upregulation of PARP protein expression in tumor tissues of Balb/c nude mouse xenografted with human NCI-H460 cells at 25 to 50 mg/kg, ip bid for 13 days measured on day 14 by Western blot analysis; type: functional, organism-based; procedure, shortened: as §2
Mus musculus [25] = test: Upregulation of Bax protein expression in tumor tissues of Balb/c nude mouse xenografted with human Bel7404 cells at 25 to 50 mg/kg, ip bid for 20 days measured on day 21 by Western blot analysis; type: functional, organism-based
BEL-7404 tumor cell line [26] = test: Antitumor activity against human Bel7404 cells xenografted in Balb/c nude mouse assessed as relative tumor volume increment rate at 50 mg/kg, ip bid for 20 days measured on day 21 post last dose relative to control; type: functional
BEL-7404 tumor cell line [27] = test: Antitumor activity against human Bel7404 cells xenografted in Balb/c nude mouse assessed as relative tumor volume increment rate at 25 mg/kg, ip bid for 20 days measured on day 21 post last dose relative to control; type: functional
BEL-7404 tumor cell line [28] = test: Antitumor activity against human Bel7404 cells xenografted in Balb/c nude mouse assessed as tumor growth inhibition at 25 mg/kg, ip bid for 20 days measured on day 21 post last dose relative to control; type: functional; details: BEL-7404, ip, read-out: TGI
BEL-7404 tumor cell line [29] = test: Antitumor activity against human Bel7404 cells xenografted in Balb/c nude mouse assessed as tumor growth inhibition at 50 mg/kg, ip bid for 20 days measured on day 21 post last dose relative to control; type: functional; details: BEL-7404, ip, read-out: TGI
BEL-7404 tumor cell line [30] = test: Antitumor activity against human Bel7404 cells xenografted in Balb/c nude mouse assessed as induction of necrosis at 25 to 50 mg/kg, ip for 20 days measured on day 21 post last dose by hematoxylin and eosin staining based microscopic method; type: functional, organism-based
Mus musculus [31] = test: Effect on caspase-3 protein expression in tumor tissues of Balb/c nude mouse xenografted with human Bel7404 cells at 25 to 50 mg/kg, ip bid for 20 days measured on day 21 by Western blot analysis; type: functional, organism-based
Mus musculus [32] = test: Downregulation of APAF-1 protein expression in tumor tissues of Balb/c nude mouse xenografted with human Bel7404 cells at 25 to 50 mg/kg, ip bid for 20 days measured on day 21 by Western blot analysis; type: functional, organism-based

SMILES: O=c1[nH]c2ccccc2cc1-c1nc2cc(Cl)ccc2[nH]1
- Activity (HepG2 [1]): 31.1%
- Activity (HepG2 [2]): 39.71%
- Activity (HepG2 [3]): 29.19%
- Activity (HepG2 [4]): 27.24%
- Activity (HepG2 [5]): Active
- Activity (HepG2 [6]): Active
- Activity (Mus musculus [7]): Active
- Activity (HepG2 [8]): Active
- Activity (HepG2 [9]): Active
- Activity (HepG2 [10]): Active
- Activity (HepG2 [11]): 68.62%
- Activity (HepG2 [12]): 0.76%
- Activity (HepG2 [13]): 53.37%
- Activity (HepG2 [14]): 35.9%
- Activity (HepG2 [15]): 10.42%
- Activity (HepG2 [16]): 37.3%
- Activity (HepG2 [17]): 0.45%
- Activity (HepG2 [18]): Dose-dependent effect
- Activity (HepG2 [19]): Active
- Activity (HepG2 [20]): Active
- Activity (HepG2 [21]): Active
- Activity (HepG2 [22]): Active
- Activity (HepG2 [23]): Active
- Activity (Mus musculus [24]): Active

SMILES: O=c1[nH]c2cc3c(cc2cc1-c1nc2cc(Cl)ccc2[nH]1)OCO3
- Activity (Mus musculus [25]): inactive
- T/C (BEL-7404 tumor cell line [26]): 44.8%
- T/C (BEL-7404 tumor cell line [27]): 51.5%
- inhibition in vivo at 25 mg/kg (BEL-7404 tumor cell line [28]): 41.2%
- inhibition in vivo at 50 mg/kg (BEL-7404 tumor cell line [29]): 44.9%
- Activity (BEL-7404 tumor cell line [30]): Active
- Activity (Mus musculus [31]): inactive
- Activity (Mus musculus [32]): Active
